# ChEMBL document CHEMBL1149910, “2-(6-aryl-3(Z)-hexen-1,5-diynyl)anilines as a new class of potent antitubulin agents” (J Med Chem, 2008)
# Tests used:
# Type in all cases: functional
# PC-3 = experiment: Cytotoxicity against human PC3 cells
# Method in brief: (§1)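 Tested in the NCI in vitro antitumor screening protocol across a tumor cell line panel. GI₅₀ is the concentration producing a 50% reduction in cell growth.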
# MDA-MB-231 [1] = experiment: Cell cycle arrest in human MDA-MB-231 cells assessed as accumulation of 2N cells at 9.0 uM after 72 hrs by flow cytometry
# UACC-257 = experiment: Cytotoxicity against human UACC257 cells; method in brief: as §1
# NCI-H522 = experiment: Cytotoxicity against human NCI-H522 cells; method in brief: as §1
# K562 [2] = experiment: Cell cycle arrest in human K562 cells assessed as accumulation at S phase at 50 uM after 24 hrs by flow cytometry
# Method in brief: (§2)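 K-562 human leukemia cells were grown in RPMI 1640 with 10% fetal calf serum, glutamine and penicillin/streptomycin at 37 °C in 5% CO₂. Cells were exposed to compound at 50 µM for 24 h, then pelleted and PBS-washed. They were fixed in ice-cold ethanol for 30 min, treated with 1 mg/mL RNase A at 37 °C for 30 min, and stained with propidium iodide and Triton X-100 for 30 min at room temperature in the dark. Per-phase and sub-G1 percentages came from flow cytometry gating.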
# HOP-62 = experiment: Cytotoxicity against human HOP62 cells; method in brief: as §1
# HL-60 = experiment: Cytotoxicity against human HL60 cells; method in brief: as §1
# COLO 205 = experiment: Cytotoxicity against human COLO205 cells; method in brief: as §1
# M14 = experiment: Cytotoxicity against human M14 cells; method in brief: as §1
# MDA-MB-231 [3] = experiment: Cell cycle arrest in human MDA-MB-231 cells assessed as accumulation of 4N cells at 9.0 uM after 72 hrs by flow cytometry
# OVCAR-8 = experiment: Cytotoxicity against human OVCAR8 cells; method in brief: as §1
# MDA-MB-231 [4] = experiment: Cell cycle arrest in human MDA-MB-231 cells assessed as accumulation of >4N cells at 18.0 uM after 24 hrs by flow cytometry
# MDA-MB-231 [5] = experiment: Cell cycle arrest in human MDA-MB-231 cells assessed as accumulation at sub-G1 phase at 27.0 uM after 24 hrs by flow cytometry
# LOX IMVI = experiment: Cytotoxicity against human LOXIMVI cells; method in brief: as §1
# HCT-116 = experiment: Cytotoxicity against human HCT116 cells; method in brief: as §1
# MDA-MB-231 [6] = experiment: Cell cycle arrest in human MDA-MB-231 cells assessed as accumulation of 2N cells at 18.0 uM after 72 hrs by flow cytometry
# NCI-H23 = experiment: Cytotoxicity against human NCI-H23 cells; method in brief: as §1
# MDA-MB-231 [7] = experiment: Cell cycle arrest in human MDA-MB-231 cells assessed as accumulation of >4N cells at 9.0 uM after 24 hrs by flow cytometry
# Method in brief: (§3)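 MDA-MB-231/ATCC cells were grown in DMEM with 10% fetal bovine serum, […], 1% nonessential amino acids, penicillin and streptomycin at 37 °C in 5% CO₂. They were exposed to 3.6, 9.0, 18, 27 or 36 µM for 24 or 72 h, with colchicine as control. DNA content was then read by flow cytometry, and […] cells were scored.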
# A498 = experiment: Cytotoxicity against human A498 cells; method in brief: as §1
# MDA-MB-435 [8] = experiment: (§4) Cytotoxicity against human MDA-MB-435 cells; method in brief: as §1
# MDA-MB-231 [9] = experiment: Cell cycle arrest in human MDA-MB-231 cells assessed as accumulation of 4N cells at 9.0 uM after 24 hrs by flow cytometry
# 786-0 = experiment: Cytotoxicity against human 786-0 cells; method in brief: as §1
# MDA-MB-231 [10] = experiment: Cell cycle arrest in human MDA-MB-231 cells assessed as accumulation of 2N cells at 3.6 uM after 24 hrs by flow cytometry
# Hs-578T = experiment: Cytotoxicity against human HS578T cells; method in brief: as §1
# SK-MEL-28 = experiment: Cytotoxicity against human SK-MEL28 cells
# Method in brief: (§5)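 Tested in the NCI in vitro antitumor screening protocol against human tumour cell lines.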
# SK-MEL-2 = experiment: Cytotoxicity against human SK-MEL2 cells; method in brief: as §5
# MDA-MB-231 [11] = experiment: Cell cycle arrest in human MDA-MB-231 cells assessed as accumulation of >4N cells at 9.0 uM after 72 hrs by flow cytometry; method in brief: as §3
# UACC-62 = experiment: Cytotoxicity against human UACC62 cells
# Method in brief: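 NCI in vitro antitumor screening protocol; GI50 taken as the concentration giving 50% reduction in cell growth.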
# MDA-MB-231 [12] = experiment: Cell cycle arrest in human MDA-MB-231 cells assessed as accumulation of >4N cells at 27.0 uM after 24 hrs by flow cytometry
# RPMI-8226 = experiment: Cytotoxicity against human RPMI8226 cells; method in brief: as §1
# MDA-MB-231 [13] = experiment: Cell cycle arrest in human MDA-MB-231 cells assessed as accumulation of 4N cells at 3.6 uM after 24 hrs by flow cytometry
# K562 [14] = experiment: Cell cycle arrest in human K562 cells assessed as accumulation at G2/M phase at 50 uM after 24 hrs by flow cytometry; method in brief: as §2
# MDA-MB-231 [15] = experiment: Cell cycle arrest in human MDA-MB-231 cells assessed as accumulation of 2N cells at 9.0 uM after 24 hrs by flow cytometry
# SF-295 = experiment: Cytotoxicity against human SF295 cells; method in brief: as §1
# HCT-15 = experiment: Cytotoxicity against human HCT15 cells; method in brief: as §1
# MDA-MB-435 [16] = experiment: as §4; method in brief: as §1; remark: listed apart in the source
# EKVX = experiment: Cytotoxicity against human EKVX cells; method in brief: as §1
# T47D = experiment: Cytotoxicity against human T47D cells; method in brief: as §1
# [17] = read-out: LC50 (the source's name)
smiles,measurement,setting,value
Nc1ccccc1C#C/C=C\C#Cc1ccccc1C(F)(F)F,GI50,PC-3,2.35 µM
same,TGI,PC-3,24.9 µM
same,CC50,PC-3; [17],94.2 µM
same,Activity,MDA-MB-231 [1],6.8%
same,GI50,UACC-257,0.536 µM
same,TGI,UACC-257,23.7 µM
same,CC50,UACC-257; [17],58.4 µM
same,GI50,NCI-H522,0.597 µM
same,TGI,NCI-H522,12.2 µM
same,CC50,NCI-H522; [17],51.2 µM
same,Activity,K562 [2],19.3%
same,GI50,HOP-62,0.77 µM
same,TGI,HOP-62,26.1 µM
same,CC50,HOP-62; [17],69.5 µM
same,GI50,HL-60,0.358 µM
same,TGI,HL-60,> 100 µM
same,CC50,HL-60; [17],> 100 µM
same,GI50,COLO 205,1.17 µM
same,TGI,COLO 205,13.8 µM
same,CC50,COLO 205; [17],> 100 µM
same,GI50,M14,0.372 µM
same,TGI,M14,13.2 µM
same,CC50,M14; [17],49.4 µM
same,Activity,MDA-MB-231 [3],21.3%
same,GI50,OVCAR-8,0.962 µM
same,TGI,OVCAR-8,21.5 µM
same,CC50,OVCAR-8; [17],80.7 µM
same,Activity,MDA-MB-231 [4],35.1%
same,Activity,MDA-MB-231 [5],24.7%
same,GI50,LOX IMVI,0.499 µM
same,TGI,LOX IMVI,10.5 µM
same,CC50,LOX IMVI; [17],46.2 µM
same,GI50,HCT-116,0.423 µM
same,TGI,HCT-116,12.5 µM
same,CC50,HCT-116; [17],47.4 µM
same,Activity,MDA-MB-231 [6],7.1%
same,GI50,NCI-H23,0.273 µM
same,TGI,NCI-H23,1.89 µM
same,CC50,NCI-H23; [17],47.8 µM
same,Activity,MDA-MB-231 [7],34%
same,GI50,A498,0.973 µM
same,TGI,A498,13.1 µM
same,CC50,A498; [17],40.7 µM
same,GI50,MDA-MB-435 [8],0.4 µM
same,TGI,MDA-MB-435 [8],0.53 µM
same,Activity,MDA-MB-231 [9],33.6%
same,GI50,786-0,0.7 µM
same,TGI,786-0,17.7 µM
same,CC50,786-0; [17],67 µM
same,Activity,MDA-MB-231 [10],9.5%
same,GI50,Hs-578T,0.501 µM
same,TGI,Hs-578T,28.9 µM
same,CC50,Hs-578T; [17],> 100 µM
same,TGI,SK-MEL-28,30.1 µM
same,CC50,SK-MEL-28; [17],80.2 µM
same,TGI,SK-MEL-2,26.5 µM
same,CC50,SK-MEL-2; [17],67.2 µM
same,Activity,MDA-MB-231 [11],18%
same,TGI,UACC-62,0.808 µM
same,GI50,UACC-62; read-out: GI50,0.261 µM
same,CC50,UACC-62; [17],29 µM
same,GI50,UACC-62; read-out: pGI50 (converted),0.251 µM
same,Activity,MDA-MB-231 [12],35.3%
same,GI50,RPMI-8226,0.738 µM
same,TGI,RPMI-8226,> 100 µM
same,CC50,RPMI-8226; [17],> 100 µM
same,Activity,MDA-MB-231 [13],35.6%
same,Activity,K562 [14],73.9%
same,Activity,MDA-MB-231 [15],9.3%
same,GI50,SF-295,0.396 µM
same,TGI,SF-295,2.6 µM
same,CC50,SF-295; [17],26.8 µM
same,GI50,HCT-15,1.26 µM
same,TGI,HCT-15,11.4 µM
same,CC50,HCT-15; [17],51.1 µM
same,GI50,MDA-MB-435 [16],0.398 µM
same,GI50,EKVX,0.358 µM
same,TGI,EKVX,12.4 µM
same,CC50,EKVX; [17],40.4 µM
same,GI50,T47D,17 µM
same,TGI,T47D,49.6 µM
same,CC50,T47D; [17],> 100 µM
